Source: ChEMBL document CHEMBL1149558, “Synthesis of symmetrical C- and pseudo-symmetrical O-linked disaccharide analogs for arabinosyltransferase inhibitory activity in Mycobacterium tuberculosis” (Bioorg Med Chem Lett, 2007)
Converted amounts (≈) assume the structure as drawn. The source made the active and inactive calls. The calls are words filed in the database; no cut-off is given here.

What was measured:
Mycobacterium avium [1] = assay: Antimycobacterial activity against Mycobacterium avium at 12.8 ug/mL; format: functional, organism-based
In short: (§1)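 Colorimetric broth microdilution against M. tuberculosis H37Ra (ATCC 25177) and M. avium NJ 211. Initial screen at 1.28 and 12.8 μg/mL. Activity was confirmed with […] dilutions at 16, 8 and 4 μg/mL to set the MIC.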

[2] = test system: Mycobacterium tuberculosis; assay: Antimycobacterial activity against Mycobacterium tuberculosis H37Ra; format: functional; in short: as §1
[3] = target: T1, Probable arabinosyltransferase A (Mycobacterium tuberculosis) (UniProt P9WNL9); assay: Inhibition of Mycobacterium smegmatis arabinosyl transferase assessed as [14C]arabinofuranose incorporation at 3.6 mM; conditions: Mycolicibacterium smegmatis
T1 sequence (whole entry): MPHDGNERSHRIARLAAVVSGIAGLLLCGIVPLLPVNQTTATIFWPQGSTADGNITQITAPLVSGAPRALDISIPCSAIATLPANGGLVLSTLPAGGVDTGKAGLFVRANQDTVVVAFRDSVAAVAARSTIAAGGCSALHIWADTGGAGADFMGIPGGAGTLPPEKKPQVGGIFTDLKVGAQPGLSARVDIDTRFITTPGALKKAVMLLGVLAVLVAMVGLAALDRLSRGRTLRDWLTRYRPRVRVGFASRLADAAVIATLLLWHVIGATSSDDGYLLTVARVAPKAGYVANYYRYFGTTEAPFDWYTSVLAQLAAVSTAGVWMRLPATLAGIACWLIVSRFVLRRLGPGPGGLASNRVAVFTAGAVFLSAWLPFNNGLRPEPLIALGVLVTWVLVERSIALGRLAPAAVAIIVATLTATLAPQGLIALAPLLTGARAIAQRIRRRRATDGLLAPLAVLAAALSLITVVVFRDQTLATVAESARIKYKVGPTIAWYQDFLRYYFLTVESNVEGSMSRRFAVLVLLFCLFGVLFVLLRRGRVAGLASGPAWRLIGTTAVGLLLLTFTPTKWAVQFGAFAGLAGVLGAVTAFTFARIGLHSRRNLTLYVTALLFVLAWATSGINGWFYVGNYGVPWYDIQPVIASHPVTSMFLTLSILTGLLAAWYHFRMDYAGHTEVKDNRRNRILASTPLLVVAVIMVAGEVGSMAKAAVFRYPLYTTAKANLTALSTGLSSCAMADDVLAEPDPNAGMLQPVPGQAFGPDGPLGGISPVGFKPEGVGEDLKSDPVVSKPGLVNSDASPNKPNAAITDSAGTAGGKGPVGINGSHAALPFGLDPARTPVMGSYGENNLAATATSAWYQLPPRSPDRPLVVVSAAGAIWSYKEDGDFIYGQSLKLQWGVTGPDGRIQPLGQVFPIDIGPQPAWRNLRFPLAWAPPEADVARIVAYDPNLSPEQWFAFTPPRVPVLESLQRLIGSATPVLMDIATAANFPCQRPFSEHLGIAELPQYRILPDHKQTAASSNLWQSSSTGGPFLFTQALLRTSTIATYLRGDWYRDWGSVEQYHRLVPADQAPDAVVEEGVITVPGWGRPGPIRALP
In short: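 Cell-free competition arabinosyltransferase acceptor assay with membranes and [14C]DPA as glycosyl donor. The read-out is inhibition of [14C]Araf incorporation into the α(1→5)-linked 1-O-octyl arabinofuranosyl disaccharide acceptor at 0.4 mM. Test compounds were run at 3.6 mM, and IC50 values were also derived.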

Mycobacterium avium [4] = assay: Antimycobacterial activity against Mycobacterium avium; format: functional; in short: as §1

CC(C)(C)[Si](C)(C)O[C@H]1[C@H](O[Si](C)(C)C(C)(C)C)[C@@H](CN(CC2CCCCC2)CC2CCCCC2)O[C@@H]1CO[C@H]1O[C@H](CN(CC2CCCCC2)CC2CCCCC2)[C@@H](O)[C@@H]1O
Activity (Mycobacterium avium [1]): inactive | MIC [2]: > 12.8 µg/mL

CC(C)(C)[Si](C)(C)O[C@H]1[C@H](O[Si](C)(C)C(C)(C)C)[C@@H](CO[C@H]2O[C@H](CN=[N+]=[N-])[C@@H](O)[C@@H]2O)O[C@@H]1CN=[N+]=[N-]
Activity (Mycobacterium avium [1]): inactive | MIC [2]: 16 µg/mL (≈ 27.8 µM)

O[C@@H]1[C@@H](OC[C@H]2O[C@H](CN(CC3CCCCC3)CC3CCCCC3)[C@@H](O)[C@@H]2O)O[C@H](CN(CC2CCCCC2)CC2CCCCC2)[C@H]1O
Activity [3]: Active | MIC [2]: 8 µg/mL (≈ 11.8 µM) | MIC (Mycobacterium avium [4]): 16 µg/mL (≈ 23.6 µM)

O[C@H]1[C@H](O)[C@@H](CN(CC2CCCCC2)CC2CCCCC2)O[C@@H]1CC[C@H]1O[C@H](CN(CC2CCCCC2)CC2CCCCC2)[C@@H](O)[C@@H]1O
Activity [3]: Active | MIC [2]: 16 µg/mL (≈ 23.6 µM) | MIC (Mycobacterium avium [4]): 16 µg/mL (≈ 23.6 µM)

O[C@H]1[C@H](O)[C@@H](CN(CC2CCCCC2)CC2CCCCC2)O[C@@H]1/C=C/[C@H]1O[C@H](CN(CC2CCCCC2)CC2CCCCC2)[C@@H](O)[C@@H]1O
Activity [3]: Active | MIC [2]: 8 µg/mL (≈ 11.9 µM) | MIC (Mycobacterium avium [4]): 8 µg/mL (≈ 11.9 µM)

CC[C@@H](CO)NCCN[C@@H](CC)CO [ETHAMBUTOL]
MIC [2]: 2 µg/mL (≈ 9.79 µM)
